Screening results as filed in PubChem.
PKA-R1A act – activators of PKA-R1A complex; P00514+P68181; PKA-R1A dissociation, Cy5-IP20 fluorescence polarization; scaled: DMSO 0%, 113 µM cGMP 100%; activation, % at 11.4 µM; 0.083% of 340,000 active;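 active means percent activation above the mean of all tested compounds plus 3 SD, cut at about 19% in these data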;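 further: higher means more PKAc released from R1A so a rise in polarization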
HKDC1 inh – blocks human hexokinase HKDC1 activity; inhibition, % at 20 µM; 0.16% of 340,000 active; Q2TB90; recombinant HKDC1, G6PDH/diaphorase resazurin coupled fluorescence;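 active means inhibition above about 35% when tested at 20 µM, limit read from the data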
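test system = in-house recombinant HK5 (HKDC1) enzyme | amount = HKDC1 at 5 µg/mL | control set = DMSO-enzyme wells negative, buffer-substituted wells positive | compound = one dose of 20 µM, 1% DMSO | schedule = reaction time 90 min, room temperature, protected from light | technique = resorufin fluorescence at 613 nm | reagent = glucose with 1 mM ATP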
T cell HTS – T cell immune modulators affecting CD8 T cell-vesicle binding; 2C CD8+ T cell-vesicle binding, flow cytometry; active compounds read low; response (vesicle binding), % at 7 µM; 0.068% of 330,000 active; AID 2052;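 active means response, share of CD8 T cells binding vesicles, and their 90th percentile fluorescence all below set limits, cut at about 80% in these data, passing the limit was not always enough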;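 further: values below 100% mean blocked vesicle binding to the CD8+ T cells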
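Read-out – percent CD8+ FL2 mean versus row control · System – murine 2C transgenic CD8+ T lymphocytes · Times – 1.5 h cell–vesicle binding at 37 °C, then 20 min icy labelling · Control set – naked vesicles low, QL9 vesicles with vehicle high · Detection – cytometric PE anti-B7-1 and Alexa647 anti-CD8 signals after 1% paraformaldehyde fixation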
PKA-R2B activ – activates the human PKA-R2B holoenzyme complex; P22694+P31323; PKA-R2B holoenzyme dissociation, Cy5-IP20 fluorescence polarization; R2B truncated from residue 108, S112A mutant; 0% DMSO only, 100% 113 µM cGMP; activation, % at 11.4 µM; 0.079% of 340,000 active; AID 504700;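 active means activation above a cutoff set at the mean over all compounds plus 3 SD, cut at about 18% in these data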;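 further: higher means more holoenzyme dissociation and a rise in polarization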
Target sequence (P31323 whole entry, looked up, other chains not shown, the tested form may be a part): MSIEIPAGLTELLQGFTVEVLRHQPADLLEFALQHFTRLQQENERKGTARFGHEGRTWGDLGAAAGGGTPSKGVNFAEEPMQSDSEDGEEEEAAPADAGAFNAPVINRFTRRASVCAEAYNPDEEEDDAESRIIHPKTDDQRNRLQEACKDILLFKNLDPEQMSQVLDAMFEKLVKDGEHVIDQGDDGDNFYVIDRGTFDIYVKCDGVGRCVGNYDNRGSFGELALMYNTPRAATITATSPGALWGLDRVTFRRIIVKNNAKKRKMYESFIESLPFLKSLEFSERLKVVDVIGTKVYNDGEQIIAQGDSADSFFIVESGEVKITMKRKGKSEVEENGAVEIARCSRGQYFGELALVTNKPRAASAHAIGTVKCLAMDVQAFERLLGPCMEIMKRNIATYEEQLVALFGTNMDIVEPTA
PfGluPho inh – PfG6PD (Plasmodium falciparum) enzyme inhibition | PfGluPho enzyme, NADPH resazurin-diaphorase fluorescence | inhibition, % at 20 µM | 0.78% of 350,000 active | AID 504690;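 active means inhibition reaching at least a set limit at 20 µM in the primary screen, cut at about 59% in these data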
ATG4B inhibitor – ATG4B (human) cysteine protease inhibition | Q9Y4P1 | ATG4B cleavage of LC3-PLA2, NBD-HPC fluorescence, 1 h | inhibition, % at 8.33 µM | 0.51% of 340,000 active | AID 504462; in the data active means inhibition above about 40%
PfG6PD confirm – confirmation of Plasmodium falciparum G6PD inhibitors; shares compounds with PfGluPho inh; recombinant PfGluPho, NADPH-diaphorase-resazurin fluorescence; inhibition, % at 20 µM; 34% of 2,400 active; AID 504753;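 active means inhibition of at least 50% at 20 µM in any single replicate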
Diaphorase 10uM – diaphorase inhibition or oxidation at 10 uM NADPH; shares compounds with PfGluPho inh; diaphorase-coupled resazurin reduction, fluorescence, NADPH 10 uM; inhibition, % at 20 µM; 39% of 820 active; AID 504862;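 active means average inhibition reaching 50% or more with the compound at 20 µM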;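 further: resorufin red fluorescence formed as diaphorase reduces resazurin using NADPH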
Diaphorase 30uM – diaphorase inhibition or oxidation at 30 uM NADPH; 29% of 820 active; inhibition, % at 20 µM; Diaphorase/resazurin coupled assay, resorufin fluorescence; shares compounds with PfGluPho inh; AID 504863;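 active means inhibition averaging 50% or more, tested at 20 µM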
Of the large screens only hits and unclear results are named; the others gave an inactive call (follow-up assays come after a bar, where shown). Hits are enriched below; roughly 1.6% of the tested compounds scored in any of these assays.

O=C1C=CC(=O)N1Cc1ccccc1	PfGluPho inh 71.1 | PfG6PD confirm inactive
CCOC(=O)/C(=N/Nc1ccc(OC)cc1)N1CCCc2ccccc21	PfGluPho inh 111.7 | PfG6PD confirm 58.2 | Diaphorase 10uM 55.8 | Diaphorase 30uM 50.7
CCOc1cc(/C=N/O)ccc1OCc1ccc(C)cc1	PfGluPho inh 66.4 | PfG6PD confirm inactive
N#CCSc1ncnc2sc3c(c12)CCC3	none
COc1ccc(C)cc1N(C)C(=O)Cc1c(C(=O)O)n(C)c2ccccc12	none
O=C(Nc1cccc([N+](=O)[O-])c1)c1ccc2ccccc2c1O	PfGluPho inh 78 | PfG6PD confirm inactive
CC(C)(C)c1cc(C(=S)N2CCN(CCO)CC2)cc(C(C)(C)C)c1O	PfGluPho inh 60.0 | PfG6PD confirm inactive
COc1ccc(S(=O)(=O)Nc2ccc(S(=O)(=O)Nc3cc(C)nc(C)n3)cc2)cc1OC	none
COc1cccc(/C=N/NC(=O)CCCc2ccc(OC)c(C)c2)c1	PfGluPho inh 77.3 | PfG6PD confirm inactive
CC(C(=O)Nc1ccccc1-c1ccccc1)N1CCN(C(=O)c2ccccc2)CC1 (stereo not drawn)	none
O=C(NNC(=O)c1ccccc1OCc1ccccc1)c1ccccc1F	none
CC(C)(C)c1sc(N)nc1-c1ccccc1	none
O=C(c1cccc(S(=O)(=O)N2CCN(c3ccc(F)cc3)CC2)c1)N1CCN(c2ccccc2O)CC1	none (no result: T cell HTS)
O=S(=O)(Nc1ccccc1N1CCOCC1)c1ccc(Cl)cc1	PfGluPho inh 70 | PfG6PD confirm inactive
O=C(Cc1ccc(-c2ccccc2)cc1)Nc1ncccc1O	none
Cn1cc(S(=O)(=O)CC(=O)N2CCc3ccccc32)c2ccccc21	PfGluPho inh 74.3 | PfG6PD confirm 53.4 | Diaphorase 10uM inactive | Diaphorase 30uM inactive
COc1ccc(NC(=O)c2cc3ccccn3n2)cc1	PfGluPho inh 64 | PfG6PD confirm inactive
CCCCCCn1c(SCCCC)nc2c1c(=O)[nH]c(=O)n2C	none
O=S(=O)(Nc1ccccc1N1CCCCC1)c1ccc(F)cc1	PfGluPho inh 69 (no result: PKA-R1A act, PKA-R2B activ) | PfG6PD confirm inactive
Cc1ccc(NNC(N)=S)cc1Cl	none
Cc1c(Cc2ccc3c(c2)OCO3)sc(NC(=O)c2cccc3ccccc23)c1C(N)=O	PfGluPho inh 87 | PfG6PD confirm inactive
CCOC(=O)C1=CN(Cc2cccc(F)c2)S(=O)(=O)N(CC)C1c1ccccc1 (stereo not drawn)	none (no result: T cell HTS)
CCOC(=O)c1ccccc1NC(=O)COC(=O)Cc1ccccc1F	none (no result: T cell HTS)
Cc1ccc(-c2nn(-c3ccccc3)cc2/C=N/NC(=O)c2ccncc2)o1	PfGluPho inh 60 | PfG6PD confirm inactive
CCSc1nnc(Nc2ccc(C)cc2)s1	PfGluPho inh 66 | PfG6PD confirm inactive
CC(=O)N1CC[n+]2c(-c3ccc(Cl)cc3Cl)csc21	PfGluPho inh 59 | PfG6PD confirm inactive
Cc1c(Cl)cccc1N=Cc1ccc([N+](=O)[O-])s1	PfGluPho inh 77 | PfG6PD confirm inactive
Cc1c(C(=O)OCC(=O)N(C)Cc2ccc(Cl)cc2)oc2ccccc12	none
CC(C)(C)c1cc(C(=O)CCN2CCOCC2)cc(C(C)(C)C)c1O	none
CC(C)CN(C(=O)C1=COCCO1)c1c(N)n(Cc2ccccc2)c(=O)[nH]c1=O	none (no result: HKDC1 inh, T cell HTS, ATG4B inhibitor)
CCOC(=O)c1cnc2ccc(Br)cc2c1NCCO	PfGluPho inh 65.2 | PfG6PD confirm inactive
CCC(C(=O)NCCc1c[nH]c2cc(OC)ccc12)c1ccccc1 (stereo not drawn)	none
C=CCn1c(C)cc(C(=O)COC(=O)CCc2cc(OC)c(OC)c(OC)c2)c1C	PfGluPho inh 80.4 | PfG6PD confirm inactive
O=[N+]([O-])c1ccc(Nc2cccc3c2[nH]c2c(-c4ccccc4)nccc23)c([N+](=O)[O-])c1	PfGluPho inh 84.4 (no result: T cell HTS) | PfG6PD confirm inactive
Cc1ccc(S(=O)(=O)Nc2ccc3[nH]c(=O)[nH]c3c2)c(C)c1	none | PfG6PD confirm inactive
COc1ccc(N(C)S(=O)(=O)c2ccc3c(c2)NC(=O)CO3)c(OC)c1	none
Oc1ccc2c(c1)OCC1(O)Cc3cc(O)c(O)cc3C21 (stereo not drawn)	none (no result: T cell HTS)
CCCCn1c(NC(=O)c2ccc(F)cc2)c(C#N)c2nc3ccccc3nc21	none (no result: PKA-R1A act, HKDC1 inh, PKA-R2B activ, PfGluPho inh, ATG4B inhibitor)
CSCCC(NC(=O)c1cccc(C)c1)C(=O)NNC(=O)c1cccs1 (stereo not drawn)	none
O=S(Cc1ccc(Cl)cc1)CC(O)(c1ccccc1)c1ccccc1 (stereo not drawn)	none
